Data reported in ChEMBL document CHEMBL1122810 (J Med Chem, 1984).

How the values were obtained:
H35R0.3 [1] = experiment: Growth inhibition of H35R0.3 cell lines; type: functional, cell-based; conditions: Rattus norvegicus
Summary of the method: (§1)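 H35 rat hepatoma cells and the transport-defective H35R0.3 subline, which has normal DHFR content, were incubated with drug for 72 h, and the IC50 was determined.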

Mus musculus [2] = experiment: Inoculation of 10 e5 L1210 cells, ip, on day 0, & treatment was started on day 1 with the administration of the compound, ip, in groups of five B6D2F1J male mice at dose 40 mg/kg; type: functional
H35 [3] = experiment: (§2) Cytotoxic activity with respect to methotrexate; type: functional, Rattus norvegicus
H35R0.3 [4] = experiment: as §2; type: functional, Rattus norvegicus
L1210 [5] = experiment: Growth inhibition of L1210 cell lines; type: functional, cell-based; conditions: Mus musculus
Summary of the method: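 L1210 murine leukemia cells were incubated with drug in culture for 48 h. Percent cell growth relative to untreated controls was plotted against concentration to obtain the IC50.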

L1210 [6] = experiment: as §2; type: functional, Mus musculus
Mus musculus [7] = experiment: Inoculation of 10 e5 L1210 cells, ip, on day 0, & treatment was started on day 1 with the administration of the compound, ip, in groups of five B6D2F1J male mice at dose 20 mg/kg; type: functional
Dihydrofolate reductase = target: T1, Dihydrofolate reductase (Mus musculus, UniProt P00375); experiment: Inhibitory activity towards dihydrofolate reductase in L1210 murine leukemia cell lines; type: cell-based
T1 sequence (P00375 whole entry): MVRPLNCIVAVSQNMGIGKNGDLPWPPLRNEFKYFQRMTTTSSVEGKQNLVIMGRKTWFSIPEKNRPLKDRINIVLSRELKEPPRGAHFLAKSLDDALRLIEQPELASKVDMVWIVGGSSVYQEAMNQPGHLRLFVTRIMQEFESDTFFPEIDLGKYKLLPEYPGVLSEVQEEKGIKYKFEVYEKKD

Mus musculus [8] = experiment: Inoculation of 10 e5 L1210 cells, ip, on day 0, & treatment was started on day 1 with the administration of the compound, ip, in groups of five B6D2F1J male mice at dose 10 mg/kg; type: functional
H35 [9] = experiment: Growth inhibition of H35 cell lines; type: functional, cell-based; conditions: Rattus norvegicus; summary of the method: as §1
Mus musculus [10] = experiment: Inoculation of 10 e5 L1210 cells, ip, on day 0, & treatment was started on day 1 with the administration of the compound, ip, in groups of five B6D2F1J male mice at dose 0.5 mg/kg; type: functional
Mus musculus [11] = experiment: Inoculation of 10 e5 L1210 cells, ip, on day 0, & treatment was started on day1 with the administration of the compound, ip, in groups of five B6D2F1J male mice at dose 0.5 mg/kg
Mus musculus [12] = experiment: Inoculation of 10 e5 L1210 cells, ip, on day 0, & treatment was started on day 1 with the administration of the compound, ip, in groups of five B6D2F1J male mice at dose 0.5 mg/kg; 14-20; type: functional
Summary of the method: (§3)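 Vehicle sterile 0.9% NaCl, ip. Dosing on days 1-10: twice daily on days 1-4 and 7-10, once daily on days 5 and 6 with a double dose given on those days. Endpoint is increase in life span (ILS) versus untreated controls. Doses are also stated as MTX-equivalent doses rounded to the nearest mg/kg.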

Mus musculus [13] = experiment: Inoculation of 10 e5 L1210 cells, ip, on day 0, & treatment was started on day 1 with the administration of the compound, ip, in groups of five B6D2F1J male mice at dose 1.0 mg/kg; 17-22; type: functional; summary of the method: as §3
Mus musculus [14] = experiment: Inoculation of 10 e5 L1210 cells, ip, on day 0, & treatment was started on day 1 with the administration of the compound, ip, in groups of five B6D2F1J male mice at dose 1.0 mg/kg; T=19; C=9; type: functional
Mus musculus [15] = experiment: Inoculation of 10 e5 L1210 cells, ip, on day 0, & treatment was started on day1 with the administration of the compound, ip, in groups of five B6D2F1J male mice at dose 1 mg/kg; type: functional
Summary of the method: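 Male B6D2F1J mice, five per group, received 10^5 L1210 cells ip on day 0. From day 1, drug in sterile 0.9% NaCl was injected ip twice daily on days 1–4 and 7–10, with one double dose on each of days 5 and 6. […]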

Mus musculus [16] = experiment: Inoculation of 10 e5 L1210 cells, ip, on day 0, & treatment was started on day 1 with the administration of the compound, ip, in groups of five B6D2F1J male mice at dose 0.5 mg/kg; T =18; C=9; type: functional
Mus musculus [17] = experiment: Inoculation of 10 e5 L1210 cells, ip, on day 0, & treatment was started on day 1 with the administration of the compound, ip, in groups of five B6D2F1J male mice at dose 1.0 mg/kg

Row | IC50 (Dihydrofolate reductase) | Structure (SMILES) | IC50 (H35R0.3 [1]) | 7-day weight change (Mus musculus [2]) | Relative activity (H35 [3]) | Relative activity (H35R0.3 [4]) | IC50 (L1210 [5]) | Relative activity (L1210 [6]) | 7-day weight change (Mus musculus [7]) | 7-day weight change (Mus musculus [8]) | IC50 (H35 [9]) | 7-day weight change (Mus musculus [10]) | ILS at 0.5 mg/kg (Mus musculus [11]) | Survival range (Mus musculus [12]) | Survival range (Mus musculus [13]) | median survival (days) (Mus musculus [14]) | 7-day weight change (Mus musculus [15]) | median survival (days) (Mus musculus [16]) | ILS at 1 mg/kg (Mus musculus [17])
1 | 87 nM | CN(Cc1cnc2nc(N)nc(N)c2n1)c1ccc(C(=O)NC(CCC(=O)NCCCCC(N)C(=O)O)C(=O)O)cc1 (stereo unspecified) | 6000 nM | 2% | 0.025 | 0.3 | 760 nM | 0.032 | 5% | 11% | 400 nM | – | – | – | – | – | – | – | –
2 | – | CN(Cc1cnc2nc(N)nc(N)c2n1)c1ccc(C(=O)N[C@@H](CCC(=O)O)C(=O)O)cc1 [METHOTREXATE] | 1800 nM | – | – | – | 24 nM | – | – | – | 10 nM | 0% | 100% | 20 | 22 | 19 | -9% | 18 | 111%
